In the library only some 1.2% were active in any assay of this set; here they are far more common.
TPT1 inh: inhibitors of Candida albicans tRNA 2'-phosphotransferase TPT1 | recombinant caTPT1, FP RNA substrate dephosphorylation | inhibition, % at 5 µM | 0.81% of 300,000 active;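 active = inhibition above the mean of all tested compounds plus 3 SD, set per screening campaign, cut at about 24% in these data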
HNF4A DNA FP: change in binding of human HNF4 alpha to DNA | P41235 | HNF4a-FITC DNA binding, fluorescence polarization, 1 h | activity change, % at 10 µM | 0.3% of 360,000 active | AID 1224865; in the data active = activity change above about 30%, passing the limit was not always enough
Rtt109 HAT inh: inhibitors of Candida albicans Rtt109/Vps75 histone acetyltransferase. Q5AAJ8. purified Rtt109/Vps75, ThioGlo CoA-SH fluorescence, 4 h. inhibition, % at 34.9 µM. 0.16% of 330,000 active. AID 540336;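 active = inhibition of at least 50% in every replicate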
CSN deneddyl inh: blocks human CSN-mediated cullin deneddylation; 0.38% of 360,000 active; Purified CSN, SCF-Nedd8-OG deneddylation, fluorescence polarization; Q92905; inhibition, % at 12.5 µM;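 active = pattern-corrected inhibition above about 35%, with an unprinted fluorescence ratio check between 0.5 and 1.5, limit read from the data, passing the limit was not always enough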
Target sequence (Q92905 whole entry, looked up, one chain of several): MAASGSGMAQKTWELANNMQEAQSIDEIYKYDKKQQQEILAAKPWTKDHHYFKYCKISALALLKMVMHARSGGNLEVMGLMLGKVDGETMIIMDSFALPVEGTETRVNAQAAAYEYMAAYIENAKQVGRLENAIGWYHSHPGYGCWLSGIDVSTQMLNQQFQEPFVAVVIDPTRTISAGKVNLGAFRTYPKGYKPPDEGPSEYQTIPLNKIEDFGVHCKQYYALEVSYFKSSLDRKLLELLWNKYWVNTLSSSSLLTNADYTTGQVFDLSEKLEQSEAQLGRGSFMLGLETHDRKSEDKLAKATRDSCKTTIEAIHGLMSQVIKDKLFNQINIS
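Material: purified human Csn5 enzyme expressed in HEK293T cells / Medium: Tris buffer pH 7.5, NaCl, DTT, Tween-20, trehalose, ovalbumin / Compound dosing: 12.5 µM single point / Schedule: 90 min incubation of compound, enzyme and substrate at room temperature / Signal: fluorescence polarization of the substrate / Control set: no-enzyme wells high, enzyme-with-substrate wells low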
caTPT1 confirm: TPT1 (C. albicans) inhibition, confirmation; 74% of 2,400 active; recombinant caTPT1, fluorescence polarization, RNase T1 coupled; inhibition, % at 5 µM; shares compounds with TPT1 inh;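 active = inhibition above the primary screen limit, the mean inhibition of all tested compounds plus 3 SD, cut at about 25% in these data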
RNase T1 counter: RNase T1 inhibition in TPT1 counter-screen; inhibition, % at 5 µM; shares compounds with TPT1 inh; 83% of 2,400 active; AID 2153; RNase T1 cleavage, fluorescence polarization, 1536-well;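 active = inhibition above the solvent-only control well mean plus 3 SD, limit set per screening run, cut at about 23% in these data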;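 note: inhibitors block cleavage so intact labeled substrate keeps polarization high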
Target sequence (P00651 whole entry, looked up): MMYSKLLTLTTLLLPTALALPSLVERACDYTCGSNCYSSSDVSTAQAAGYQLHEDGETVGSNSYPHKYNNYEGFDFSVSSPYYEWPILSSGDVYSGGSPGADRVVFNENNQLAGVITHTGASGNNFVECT
CSN deneddyl val: validation of inhibitors of human CSN-mediated cullin deneddylation. AID 720654. Csn5 deneddylation of SCF-Nedd8OG, fluorescence polarization, 90 min. inhibition, % at 16.6 µM. 62% of 540 active. shares compounds with CSN deneddyl inh; in the data active = inhibition above about 50%
MMP2 cntr CSN: counter-screen for CSN deneddylation inhibitors: human MMP-2 inhibition | shares compounds with CSN deneddyl inh | recombinant MMP-2, FRET substrate fluorescence, 60 min | inhibition, % at 16.6 µM | 33% of 540 active | AID 720655;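 active = corrected plate-normalized z-score of 5 or more, or -5 or less, or inhibition of 15% or more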
Thrombin cntr: thrombin (bovine) inhibition, counter-screen for CSN hits; shares compounds with CSN deneddyl inh; bovine thrombin cleavage of Ub4-pepOG, fluorescence polarization; inhibition, % at 16.6 µM; 49% of 540 active;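 active = inhibition at or above a set limit, with a fluorescence interference ratio between 0.5 and a set maximum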
HNF4A confirm: change in binding of human HNF4 alpha to DNA, retest | shares compounds with HNF4A DNA FP | HNF4A-FITC DNA binding, fluorescence polarization, 1 h | 99% of 210 active | activity change, % at 12.5 µM | AID 1224897; call rule not given here
Each line names hits and unclear results; the compound was inactive in the other large screens (follow-up assays come after a bar, where shown).

N#Cc1ccccc1NC(=O)COC(=O)/C=C/c1cn(-c2ccccc2)nc1-c1ccc(Cl)cc1	none (no result: TPT1 inh)
CCOC(=O)c1c(C)n(C)c2ccc(OC)c(NC(=O)CCN3CCC(Cc4ccccc4)CC3)c12	none
CCN1CCc2c(sc(NC(=O)c3ccc4ccccc4c3)c2C(N)=O)C1	TPT1 inh 65, HNF4A DNA FP 38 | caTPT1 confirm 80 | RNase T1 counter 89 | HNF4A confirm 65
CSc1ccccc1C(=O)N1CCN(S(=O)(=O)c2sc(C(=O)O)c(C)c2C(=O)O)CC1	none (no result: TPT1 inh)
C=CCn1c(SCc2nc3sc4c(c3c(=O)[nH]2)CCCC4)nc2ccccc2c1=O	TPT1 inh 27, HNF4A DNA FP 49 | caTPT1 confirm 48 | RNase T1 counter 62 | HNF4A confirm 65
C=CCNc1sc(C(=O)c2ccc(Br)s2)c(N)c1C#N	TPT1 inh 28, HNF4A DNA FP 55 | caTPT1 confirm 38 | RNase T1 counter 49 | HNF4A confirm 51
O=C(NC1CCCCC1)OC1CC2CC1[C@H]1CCCCN1C2=O (some centres undefined)	none (no result: TPT1 inh, Rtt109 HAT inh)
N#CCCn1cc(/C=N/NC(N)=S)c(-c2ccc(Br)cc2)n1	none
COc1ccc(N=C2NC(=O)/C(=C/c3ccc(O)c(OC)c3)S2)cc1	TPT1 inh 31.5, CSN deneddyl inh 37.4 | caTPT1 confirm 43.8 | RNase T1 counter 51.8 | CSN deneddyl val 64.5 | MMP2 cntr CSN inactive | Thrombin cntr 35.2
CCOc1ccc2cc(/C=C/C(=O)c3ccco3)c(Cl)nc2c1	TPT1 inh 37, HNF4A DNA FP 34 | caTPT1 confirm 57 | RNase T1 counter 68 | HNF4A confirm 36
Cc1cccc(CN2CCN(C3CN(Cc4ccc(F)cc4)S(=O)(=O)C3)CC2)c1 (centres undefined)	none (no result: TPT1 inh, Rtt109 HAT inh)
O=C1c2ccccc2[C@@H]2C[C@@H](O)[C@H](Nc3cccc(C(F)(F)F)c3)CCN12	none (no result: TPT1 inh)
Cn1cc(-c2ccccc2C(N)=O)c(=O)c2cc(Cl)ccc21	none
CCCCCCc1cc2cc(C(=O)Nc3ccccc3OC)c(=O)oc2cc1O	none
COc1cc(/C=C2\SC(c3ccc(C)cc3)=NC2=O)ccc1O	TPT1 inh 80.0, HNF4A DNA FP 78.4, CSN deneddyl inh 71.8 | caTPT1 confirm 98.0 | RNase T1 counter 100.7 | CSN deneddyl val inactive | MMP2 cntr CSN inactive | Thrombin cntr 49.7
O=C1C2CCCCC2C(=O)N1c1cccc(OS(=O)(=O)c2ccccc2)c1 (centres undefined)	none
N#C/C(=C\c1ccc(-c2ccccc2C(=O)O)o1)c1nc2ccccc2[nH]1	TPT1 inh 95, HNF4A DNA FP 44 | caTPT1 confirm 117 | RNase T1 counter 121 | HNF4A confirm 91
COc1ccc(C(=O)/C=C/c2cn(CC(O)CN3CCOCC3)c3ccccc23)cc1 (centres undefined)	TPT1 inh 51, HNF4A DNA FP 42 | caTPT1 confirm 45 | RNase T1 counter 57 | HNF4A confirm 75
CCc1ccc(-c2nc(CN3CCC(C(=O)NCCN(CC)c4ccccc4)CC3)c(C)o2)cc1	none
CCOC(=O)/C(C#N)=C/C=C1\C=Cc2ccccc2N1CC	TPT1 inh 79, HNF4A DNA FP 94, CSN deneddyl inh 44 | caTPT1 confirm 83 | RNase T1 counter 93 | CSN deneddyl val 99 | MMP2 cntr CSN inactive | Thrombin cntr 55 | HNF4A confirm 101
N#CCc1nc2ccc(S(=O)(=O)N3CCOCC3)cc2s1	TPT1 inh 85, HNF4A DNA FP 52, CSN deneddyl inh 49 | caTPT1 confirm 62 | RNase T1 counter 76 | HNF4A confirm 54
CCOC(=O)C1=C(C)N=c2s/c(=C\c3ccc(OCC(=O)O)cc3)c(=O)n2C1c1ccccc1 (centres undefined)	none
CCN(c1ccccc1)S(=O)(=O)c1ccc(OC)c(NC(=O)CCc2nc3ccccc3c(=O)[nH]2)c1	none
Cc1nnc2c3ccccc3c(-c3ccc(O)cc3)nn12	none
CCOC(=O)C1=C(C)NC(=O)NC1c1ccc(N2CCC(c3ccccc3)=N2)cc1 (centres undefined)	TPT1 inh 53, HNF4A DNA FP 55 | caTPT1 confirm 77 | RNase T1 counter 87 | HNF4A confirm 62
Cc1cccc(-c2noc(CNC(=O)c3ccoc3C)n2)c1	TPT1 inh 34, HNF4A DNA FP 50 | caTPT1 confirm 65 | RNase T1 counter 74 | HNF4A confirm 32
COc1c(C(=O)Nc2ccc(Br)cn2)ccc2ccccc12	none
COc1ccc(-c2nnc(C)c3nocc23)cc1	TPT1 inh 67.3, HNF4A DNA FP 56.4 (no result: Rtt109 HAT inh) | caTPT1 confirm 60.1 | RNase T1 counter 69.0 | HNF4A confirm 63.1
Cc1ccc(-n2c(N)c(C#N)c(-c3ccccc3)c(C#N)c2=O)cc1	none
Cc1cccn2c(=O)c(/C=C3\SC(=S)NC3=O)c(NCCCN3CCOCC3)nc12	TPT1 inh 120.9, HNF4A DNA FP 108.9, CSN deneddyl inh 84.6 | caTPT1 confirm 122.2 | RNase T1 counter 119.9 | CSN deneddyl val 81.1 | MMP2 cntr CSN inactive | Thrombin cntr 47.3
N#CCC(=O)N/N=C/c1ccc(N2N=C(c3ccccc3)CC2c2ccccc2)cc1 (centres undefined)	TPT1 inh 50.9, HNF4A DNA FP 49.9, CSN deneddyl inh 39.5 | caTPT1 confirm 66.6 | RNase T1 counter 78.5 | HNF4A confirm 35.3
COc1ccc(O)c(C(=O)c2coc(=N)c(C(=O)Nc3ccc(SC(F)F)cc3)c2)c1	TPT1 inh 63, HNF4A DNA FP 44, CSN deneddyl inh 56 | caTPT1 confirm 75 | RNase T1 counter 78 | HNF4A confirm 65
CSc1nsc(/C=C/Nc2ccc(C(=O)O)cc2)c1C#N	TPT1 inh 31, HNF4A DNA FP 49 | caTPT1 confirm 43 | RNase T1 counter 53 | HNF4A confirm 45
CCOC(=O)C1(C)CCCN(C(=O)COc2ccccc2)C1 (centres undefined)	none (no result: TPT1 inh, Rtt109 HAT inh)
COc1ccccc1N=C1NC(=O)/C(=C/c2ccc(N(C)C)cc2)S1	TPT1 inh 119.3, CSN deneddyl inh 40.5 | caTPT1 confirm 130.6 | RNase T1 counter 124.8 | CSN deneddyl val 152.9 | MMP2 cntr CSN -25.3 | Thrombin cntr 21.0
